# Measurements: article PMC8717895 (Neuro-oncology Advances, 2021)
# Entries after “also recorded” stand apart in the source; their conditions may differ. Read-outs that look alike come from different tables or passages of the source.
# Legend:
# [1] = format: in vivo, human; conditions: stratum B
# [2] = Serum pharmacokinetics across all dosage levels; format: in vivo; conditions: human, oral; for Tmax: across dosage levels; for half-life: pediatric patients, across all dosage levels
# [3] = CSF crenolanib disposition; format: in vivo, human; conditions: for CSF crenolanib concentration: stratum A2 patient
# newly diagnosed DIPG = assay: Survival outcomes, stratum A; format: in vivo, human
# Outline: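 Dosing began with conformal RT (1.8-Gy fractions daily, 5 days/week, 54 Gy) and continued without break. PFS ran from therapy start to progression or death; OS ran from diagnosis to death. Kaplan–Meier estimates; log-rank versus age-matched institutional DIPG cohort (1992–2011).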
# [4] = test system: recurrent HGG, including DIPG; assay: Survival outcomes and response, stratum B; format: in vivo, human
# Outline: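 Dosing was BSA-based, rounded to 20 mg, and escalated from 100 mg/m2. PFS ran from therapy start to progression or any-cause death; OS ran from diagnosis to any-cause death. Event-free patients were censored at last follow-up. Survival was estimated by Kaplan–Meier.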
# [5] = test system: human glioma xenograft (U87MG); conditions: after 9 days of dosing at 50 mg/kg BID, ref Crenolanib Investigator's Brochure, AROG Pharmaceuticals, LLC, 2011; cited from earlier work
# [6] = cited from earlier work
# [7] = in vitro, human plasma; cited from earlier work
compound,measurement,setting,value
CC1(COc2ccc3c(c2)ncn3-c2ccc3cccc(N4CCC(N)CC4)c3n2)COC1 [crenolanib],DLTs attributable to crenolanib during the DLT observation period,[1]; dose level 3,"grade 4 GGT, ALT, and AST elevations"
same,DLTs attributable to crenolanib during the DLT observation period,[1]; dose level 4,"grade 3 amylase, GGT, ALT, and AST elevations; also recorded: grade 3 GGT elevation"
same,"patients having grade 3/4 elevations of ALT, AST, GGT, or alkaline phosphatase",[1]; during and after the DLT period,17%
same,Maximum tolerated dose (MTD),"[1]; once daily single agent, pediatric",170 mg/m^2
same,Most common grade 3/4 toxicity,[1]; resolved with drug interruption,leukopenia
same,Tmax,[2]; median,4 h
same,Tmax,[2]; range,1 to 8 h
same,half-life,[2]; median,7.1 h
same,half-life,[2]; range,2.2 to 18.8 h
same,Kp,"[3]; human, cerebrospinal fluid / serum (total), oral, 100 mg/m^2",0.025
same,serum crenolanib concentration,"[3]; simultaneous with day 28 CSF sampling, third cycle",546 nM
same,CSF crenolanib concentration,"[3]; third cycle day 14, approximately 19 h after dose",9.15 nM
same,CSF crenolanib concentration,"[3]; third cycle day 28, approximately 19 h after dose",13.6 nM
same,1-year OS estimate,newly diagnosed DIPG; all patients in stratum A,43.3% ± 8.7%
same,1-year PFS estimate,newly diagnosed DIPG; all patients in stratum A,17.8% ± 7.2%
same,2-year OS estimate,newly diagnosed DIPG; all patients in stratum A,20.0% ± 6.8%
same,6-month PFS estimate,newly diagnosed DIPG; all patients in stratum A,74.9% ± 8.2%
same,OS distributions versus historical cohort of newly diagnosed DIPG (n = 189),"newly diagnosed DIPG; stratum A, log-rank P = .99",no significant difference
same,1-year OS estimate,[4]; all patients in stratum B,72.1% ± 9.5%
same,1-year PFS estimate,[4]; all patients in stratum B,5.2% ± 3.5%
same,2-year OS estimate,[4]; all patients in stratum B,33.7% ± 9.7%
same,6-month PFS estimate,[4]; all patients in stratum B,10.3% ± 5.6%
same,Objective radiologic responses,[4]; stratum B,No objective radiologic responses were observed
same,inhibition of xenograft growth,[5],47%
same,incidence of significant elevations of liver enzymes,[6]; adults with advanced solid tumors,< 5%
same,Maximum tolerated dose (MTD),"[6]; adults, uncoated tablets with food",not reached
same,unbound fraction,[7],4.1%
